Bioassay records (PubChem)
This is one part of a sample in which hits are shown more often than they occur.
Diaph inh CS: diaphorase inhibition or chemical oxidation counter-screen; diaphorase resazurin-to-resorufin fluorescence, NADH, 16 min; bacterial (C. kluyveri) enzyme, not human; inhibition, % at 20 µM; hit rate 0.69% among 190,000;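 active means primary screen inhibition at 20 µM above a set limit, cut at about 50% in these data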
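Test system: diaphorase enzyme from Clostridium kluyveri; amount: diaphorase at 0.14 U/mL in enzyme working solution; detection: fluorescence of resorufin formed from resazurin, Ex 544/Em 590 nm; times: reaction incubation of 16 min at room temperature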
L major viab: reduces viability of Leishmania major promastigotes | hit rate 9% among 200,000 | inhibition, % at 10 µM | resazurin fluorescence viability;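 further: promastigotes grown with compound for 44 hours at 28 °C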
DTT redox prof: compounds producing H2O2 with reducing agent – biochemical, NIH compound library profiling, artefact control for MLSCN library redox annotation, primary screen. DTT-dependent redox cycling H2O2, phenol red/HRP absorbance; 100% = 100 µM peroxide control, 0% = buffer. activation, % at 10 µM. hit rate 0.03% among 200,000;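 active means activation of at least 50% relative to the plate's high and low controls in the primary single-dose screen; inactive means activation below 50%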;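 further: compound incubated with DTT at 0.8 mM final as the reducing agent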
PfGluPho inh: PfG6PD (Plasmodium falciparum) enzyme inhibition; PfGluPho enzyme, NADPH resazurin-diaphorase fluorescence; inhibition, % at 20 µM; hit rate 0.78% among 350,000; AID 504690;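 active means inhibition reaching at least a set limit at 20 µM in the primary screen, cut at about 59% in these data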
G6PDH CS: counter-screen for G6PDH assay hits: L. mesenteroides G6PDH inhibition; hit rate 0.12% among 200,000; inhibition, % at 5 µM; Purified L. mesenteroides G6PDH, diaphorase/resazurin coupled fluorescence, 45 min
Diaph act CS: counter-screen for diaphorase-based assays: diaphorase activators and chemical reducers; Diaphorase/resazurin coupled assay, resorufin fluorescence, 16 min; hits give high values; 1 = vehicle wells, 0 = NADH-free wells; activation factor at 20 µM; hit rate 0.005% among 190,000; AID 1229;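 active means diaphorase activity raised at least twofold by the compound at 20 µM; inactive means activation factor below 2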
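test system = bacterial diaphorase enzyme (C. kluyveri) | quantity = enzyme 0.07 U/mL final | reagent = NADH substrate 0.114 mM plus resazurin dye 0.1 mM, final | incubation = 16 min enzyme reaction, ambient temperature | buffer or medium = HEPES pH 7.4 buffer with MgCl2 and Tween 20 | signal = fluorescence of resorufin, 544 nm excitation, 590 nm emission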
PfGluPho conf: confirmation of Plasmodium falciparum G6PD inhibitors. recombinant PfGluPho, NADPH-diaphorase-resazurin fluorescence. hit rate 34% among 2,400. shares compounds with PfGluPho inh. inhibition, % at 20 µM;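 active means inhibition of at least 50% at 20 µM in any single replicate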
Diaphorase 10uM: counter-screen for P. falciparum G6PD inhibitors: diaphorase inhibitors, oxidizers; shares compounds with PfGluPho inh; diaphorase-coupled resazurin reduction, fluorescence, NADPH 10 uM; inhibition, % at 20 µM; hit rate 39% among 820; AID 504862;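 active means average inhibition reaching 50% or more with the compound at 20 µM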;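 further: resorufin red fluorescence formed as diaphorase reduces resazurin using NADPH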
Diaph ctr 30uM: counter-screen for P. falciparum G6PD inhibitors: diaphorase inhibitors, oxidizers; hit rate 29% among 820; inhibition, % at 20 µM; shares compounds with PfGluPho inh; Diaphorase/resazurin coupled assay, resorufin fluorescence, 30 uM NADPH; AID 504863;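 active means inhibition averaging 50% or more, tested at 20 µM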
Hits are given with their value; i = inactive; nt = no result given. Unless noted, no stated cut-off is given here; in the data, active means inhibition above about 50%; inactive means the rest.

SMILES	Diaph inh CS	L major viab	DTT redox prof	PfGluPho inh	G6PDH CS	Diaph act CS	PfGluPho conf	others
O=C(CSCc1ccccc1)N/N=C/c1ccccc1OCc1ccccc1	i	i	i	62.8	i	i	i
COc1ccc(/C=C(\C#N)C(=O)Nc2cc(S(=O)(=O)N3CCOCC3)ccc2N2CCCC2)cc1	i	i	i	64	i	i	i
C(=N\NC1=Nc2cccc3cccc1c23)/c1cccnc1	i	i	i	82	i	i	i
COc1ccc(OC)c(S(=O)(=O)N2CCC(C(=O)Nc3ccccc3)CC2)c1	nt	i	i	i	i	nt	nt
CC(C)(C)NC(=S)Nc1ccc(Br)cc1	i	i	i	i	i	i	nt
Cn1cc([N+](=O)[O-])c(C(=O)N2CCCCCC2)n1	nt	nt	nt	i	nt	nt	nt
CC(=O)Oc1ccc(N2C(=O)C3C4C=CC(CC4)C3C2=O)cc1[N+](=O)[O-] (stereo not given)	i	i	i	i	i	i	nt
CCOc1ccc(-n2c(SCC(=O)Nc3ccc(OC)cc3)nc3c(c2=O)SCC3)cc1	i	i	i	i	i	i	nt
O=C(Cc1ccccc1)NCC(=O)OCC(=O)c1ccc([N+](=O)[O-])cc1	i	i	i	68	i	i	67	Diaphorase 10uM=i;Diaph ctr 30uM=i
O=c1c2cc(C(F)(F)F)ccc2sn1-c1ccccc1	nt	nt	nt	128	nt	nt	94	Diaphorase 10uM=i;Diaph ctr 30uM=i
Cc1ccccc1-n1c(-c2ccc3ccccc3n2)n[nH]c1=S	nt	nt	nt	68.8	nt	nt	56.4	Diaphorase 10uM=i;Diaph ctr 30uM=i
Cc1ccccc1C(=O)NCCNC(=O)c1cnccn1	nt	nt	nt	i	nt	nt	nt
COC(=O)c1ccc(CNC(=O)COC(=O)c2ccc(N(C)C)cc2)cc1	i	i	i	i	i	i	nt
COC(=O)[C@H](CCSC)NC(=O)c1cc2c(cn1)[nH]c1ccccc12	nt	nt	nt	80	nt	nt	57	Diaphorase 10uM=i;Diaph ctr 30uM=i
CCNC(=O)CC1C(=O)N(CC)C(=S)N1NC(=O)c1cccnc1 (stereo not given)	i	i	i	i	i	i	nt
Cc1ccc(-c2nc(N)s[n+]2-c2ccccc2)cc1	i	i	i	109.5	i	i	55.9	Diaphorase 10uM=i;Diaph ctr 30uM=i
CC(=O)Oc1cc2c3c(c1)/C(=C1/SC(=S)NC1=O)C(=O)N3C(C)(C)C=C2C	nt	nt	nt	80	nt	nt	i
Cc1cccc(NC(=O)c2cc3ccccc3oc2=O)c1	nt	nt	nt	i	nt	nt	nt
CCOC(=O)C1Nc2ccc(C(=O)O)cc2C2C=CCC12 (stereo not given)	nt	nt	nt	62	nt	nt	i
C=CCSc1nc2sc3c(c2c(=O)n1CC)CCc1ccccc1-3	i	i	i	84	i	i	51	Diaphorase 10uM=i;Diaph ctr 30uM=i
CCN1CCCC1CNC(=O)C(=O)Nc1ccccc1 (stereo not given)	i	i	i	i	i	i	nt
O=C(C=Cc1ccccc1)c1cccs1	nt	nt	nt	i	nt	nt	nt
CCOc1ccc(-c2nc(-c3ccc(OC)cc3)no2)cc1OCC	i	i	i	i	i	i	nt
COc1ccc(NC(=O)c2ccc3c(c2)N(C)CCS3)cc1	nt	nt	nt	i	nt	nt	nt
CCOc1ccc(CCNC(=O)COC(=O)c2cc(=O)[nH]c3ccccc23)cc1OCC	nt	nt	nt	i	nt	nt	nt
SMILES	Diaph inh CS	L major viab	DTT redox prof	PfGluPho inh	G6PDH CS	Diaph act CS	PfGluPho conf	others
CCOC(=O)c1c(C2COc3ccccc3O2)csc1NC(=O)c1ccco1 (stereo not given)	i	i	i	84	i	i	54	Diaphorase 10uM=i;Diaph ctr 30uM=i
CCOc1ccccc1NC(=O)CCCc1nc2ccccc2c(=O)[nH]1	i	i	i	67	i	i	53	Diaphorase 10uM=i;Diaph ctr 30uM=i
COCCOCCn1c(/C=C/c2ccccc2)nc2ccccc21	i	63	i	63	i	i	i
COc1ccc(/C=N/Nc2cc(C)nc3c(C)cccc23)cc1	nt	nt	nt	76.1	nt	nt	i
Cc1ccccc1OCCn1cc(C(=S)N2CCN(C)CC2)c2ccccc21	i	79	i	i	i	i	nt
Cc1ccc(NC(=O)Nc2c(C)[nH]c(=O)[nH]c2=O)cc1Cl	nt	nt	nt	i	nt	nt	nt
O=C(C[n+]1ccccc1)Nc1ccccc1Br	i	i	i	i	i	i	nt
CCC(=O)N1CCN(c2ccc(NC(=O)c3cc4ccccc4o3)cc2Cl)CC1	i	i	i	118	i	i	84	Diaphorase 10uM=72;Diaph ctr 30uM=61
Cc1cccc(OC(C)C(=O)Nc2nc(-c3ccncc3)cs2)c1 (stereo not given)	nt	nt	nt	i	nt	nt	nt
O=C(COC(=O)Cc1ccccc1F)Nc1ccc2c(c1)OCCO2	i	i	i	i	i	i	nt
Cc1noc(C(=O)Nc2sc3c(c2C#N)CCC3)c1Cl	i	i	i	83.1	i	i	52.2	Diaphorase 10uM=i;Diaph ctr 30uM=i
N#Cc1ccc2c(=O)n(-c3ccccc3)sc2c1	nt	nt	nt	123	nt	nt	108	Diaphorase 10uM=i;Diaph ctr 30uM=i
CN(CC(O)COCc1ccccc1F)C1CCCCC1 (stereo not given)	nt	nt	nt	i	nt	nt	nt
CC(C)C[C@@H](CO)N1CCN(Cc2cccnc2)CCC1=O	nt	nt	nt	i	nt	nt	nt
O=C(COC(=O)Cn1cnc2ccccc2c1=O)Nc1ccccc1Sc1ccc(Cl)cc1	i	69	i	71	i	i	i
COCCSc1nnc(NC(=O)c2ccc3c(c2)OCO3)s1	i	i	i	71	i	i	i
COc1cc(C(=S)N2CCCC2)cc(Cl)c1OCC(=O)Nc1ccc(C)cc1C	i	i	i	64	i	i	i
COCC1CCN(Cc2nc(-c3ccc4c(c3)OCO4)no2)C1 (stereo not given)	i	i	i	i	i	i	nt
CCOc1cc(/C=N/O)ccc1OCc1ccc(F)cc1	i	i	i	i	i	i	nt
Cc1ccc(S(=O)(=O)Nc2c(O)ccc3ccccc23)cc1	nt	nt	nt	80.9	nt	nt	i
CCc1cc(-c2n[nH]c(C)c2-c2ccccc2Cl)c(O)cc1OC	nt	nt	nt	98	nt	nt	51	Diaphorase 10uM=55;Diaph ctr 30uM=i
CC(CCN1C(N(C)C)=NC[C@@H]1C)c1ccccc1 (stereo not given in full)	nt	nt	nt	i	nt	nt	nt
